# In ChEMBL document CHEMBL1129554, “6-Substituted and 5,6-disubstituted derivatives of uridine: stereoselective synthesis, interaction with uridine phosphorylase, and in vitro antitumor activity” (J Med Chem, 1996):
# Tests used:
# [1] = Catalytical constant (app Km)of the compound was evaluated at pH 6; format: ADME; conditions: read-out: Km app
# How it was run: (§1)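 Homogeneous E. coli uridine phosphorylase in 50 mM phosphate buffer at 37 °C. pH 6 was used for 5-fluoro analogues and pH 7.5 for the others, so the neutral form predominates. Phosphorolysis was followed spectrophotometrically as the decrease in absorbance, 285 nm for 5-fluoro and 280 nm for the rest. Initial rates were taken over 20 s. Apparent Km and Vmax came from a Wilkinson fit, and efficacy = Vmax/Km.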
# U-937 = assay: In vitro antitumor activity in U-937 cell lines; format: functional, cell-based; conditions: Homo sapiens
# How it was run: (§2)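 Cytotoxicity was measured as inhibition of [¹⁴C]-L-leucine incorporation into protein. Triplicate cultures held 2 × 10⁴ cells/well, or 10⁵ PHA-stimulated peripheral blood lymphocytes, in RPMI 1640 with 10% FCS, 5% CO₂, 37 °C. Label (0.5 µCi/mL) was present for the final 24 h of a 3-day culture (4 days for PHA-Ly). Protein was precipitated with perchloric acid and counted. IC50 (µg/mL) was taken from dose-response curves.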
# IM-9 = assay: In vitro antitumor activity in IM-9 cell lines; format: functional, cell-based; conditions: Homo sapiens; how it was run: as §2
# K562 = assay: In vitro antitumor activity in K-562 cell lines; format: functional, cell-based; conditions: Homo sapiens; how it was run: as §2
# [2] = Efficacy was determined as ratio of Vmax to that of Km; format: ADME; how it was run: as §1
# MOLT-3 = assay: In vitro antitumor activity in MOLT-3 cell lines; format: functional, cell-based; conditions: Homo sapiens; how it was run: as §2
# PHA-Ly = assay: IIn vitro antitumor activity in PHA-Ly cell lines; format: functional, cell-based; conditions: Homo sapiens; how it was run: as §2
# [3] = Catalytical constant (Vmax) was evaluated; format: ADME; how it was run: as §1
# [4] = Catalytical constant (app Km)of the compound was evaluated at pH 7.5; format: ADME; conditions: read-out: Km app; how it was run: as §1
Structure (SMILES),Km [1] [µM],IC50 (U-937) [µg/mL],IC50 (IM-9) [µg/mL],IC50 (K562) [µg/mL],Efficacy [2],IC50 (MOLT-3) [µg/mL],IC50 (PHA-Ly) [µg/mL],Vmax [3],Km [4] [µM]
O=c1[nH]c(=O)n([C@@H]2O[C@H](CO)[C@@H](O)[C@H]2O)c(CF)c1F,979,3.7,> 10,> 10,0.06,3.5,4.5,57 uM min-1 (mg of protein)-1,
CCCc1cc(=O)[nH]c(=O)n1C1O[C@H](CO)[C@@H](O)[C@H]1O (some centres undefined),,,,,0.03,,,40 uM min-1 (mg of protein)-1,1150
O=c1cc(CF)n(C2O[C@H](CO)[C@@H](O)[C@H]2O)c(=O)[nH]1 (some centres undefined),,> 10,9.9,> 10,0.99,> 10,> 10,297 uM min-1 (mg of protein)-1,300
O=c1[nH]c(=O)n(C2O[C@H](CO)[C@@H](O)[C@H]2O)c(CO)c1F (some centres undefined),4000,3.7,3,4.9,0.09,1.2,2.8,370 uM min-1 (mg of protein)-1,
O=c1cc(CO)n(C2O[C@H](CO)[C@@H](O)[C@H]2O)c(=O)[nH]1 (some centres undefined),,> 10,> 10,> 10,0.53,> 10,98,254 uM min-1 (mg of protein)-1,476
CCc1cc(=O)[nH]c(=O)n1C1O[C@H](CO)[C@@H](O)[C@H]1O (some centres undefined),,,,,0.15,,,175 uM min-1 (mg of protein)-1,1200
Cc1c(F)c(=O)[nH]c(=O)n1C1O[C@H](CO)[C@@H](O)[C@H]1O (some centres undefined),1360,> 10,> 10,> 10,0.05,> 10,> 10,67 uM min-1 (mg of protein)-1,
O=c1[nH]c(=O)n([C@@H]2O[C@H](CO)[C@@H](O)[C@H]2O)cc1F [5-FLUOROURIDINE],152,< 0.01,< 0.01,0.026,2.1,< 0.01,< 0.1,323 uM min-1 (mg of protein)-1,
O=c1[nH]cc(F)c(=O)[nH]1 [FLUOROURACIL],,0.5,0.34,4.3,,1.2,1.4,,
